# PubChem BioAssay
# Values without a mark were called inactive. Results filed as inconclusive are left out. Activity calls are given as the source filed them.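 How the source made its calls, unless noted: active means inhibition over a set limit, the all-compound mean plus 3 SD, in both replicate runs; inconclusive means over that limit in just one replicate run; inactive means at or under that limit in both runs.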
# Experiments:
# [1] = OD615 S. cerevisiae growth inhibition, permissive medium, pilot counter-assay, permissive growth control for S. cerevisiae lifespan shortening project (AID 705;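 active means growth inhibition above 25% in both replicates, a cutoff set 3 SD above the mean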); conditions: OD615, 24 h, at 10 µM, stronger effect = higher value
# Procedure, shortened: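 System – S. cerevisiae with engineered DeaD lifespan system · Buffer or medium – SC raffinose/galactose permissive medium · Schedule – cells pre-grown 4 h, then 24 h compound exposure, 30 °C humidified · Technique – culture turbidity as optical density at 615 nm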
# [2] = Restrictive medium S. cerevisiae growth inhibition, OD615, pilot screen of yeast lifespan reduction project, restrictive growth control (AID 706;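 active means growth inhibition above a set limit, 3 SD over mean compound inhibition, in both replicates, cut at about 43% in these data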;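 further: modified DeaD lifespan yeast strain shifted to restrictive glucose medium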); conditions: OD615, 48 h, at 10 µM, stronger effect = higher value
# Procedure, shortened: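 Material: engineered S. cerevisiae DeaD strain / Medium: glucose-based CSMM-D restrictive medium / Compound: single dose of 10 µM compound final, 0.25% DMSO / Timing: 4 h pre-incubation, 48 h exposure at 30 °C / Technique: OD615 absorbance reading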
# [3] = viability gain of MRP-1-high H69AR cells under doxorubicin, pilot screen, MRP-1 activator project, CellTiter-Glo, duplicate (AID 807;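 active means viability increase at or above a cutoff of the median across tested compounds plus 3 SD, cut at about 8.5% in these data, passing the limit was not always enough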;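 further: compound pretreatment 18-22 h then 72 h combined with doxorubicin; 0% = doxorubicin alone and 100% = vehicle without doxorubicin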); conditions: H69AR viability with doxorubicin, CellTiter-Glo luminescence; at 10 µM; stronger effect = higher value
# [4] = growth suppression of beta-catenin knockout HCT116, pilot screen, human colon tumor cells (AID 823;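 active means cell viability at or below a set limit in both duplicate runs, the limit being the all-compound median minus 4 SD, cut at about 23% in these data, passing the limit was not always enough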;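 further: 0% = wells killed by 20 µM Hyamine and 100% = untreated DMSO cell wells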); conditions: CellTiter-Glo, 60 h, at 10 µM, stronger effect = lower value
# [5] = growth suppression of PTEN-deleted HCT116, pilot screen, cell-based, HCT116 clonal line, CellTiter-Glo (AID 824;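 active means viability at or below 27.92% in each of two runs, the all-compound median minus 4 SD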;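 further: 0% = 20 µM Hyamine control and 100% = vehicle cell control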); conditions: 60 h, at 10 µM, stronger effect = lower value
# [6] = inhibitors of the yeast RAM network, pilot screen, dse1pr::URA3 reporter, 5-FOA selection (AID 869);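 further: 0% = DMSO wells with no growth and 100% = 10 µM 1-NA-PP1 with full growth; RAM network block rescues cells from 5-FOA so hits raise OD615 growth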; conditions: S. cerevisiae dse1pr::URA3 5-FOA growth, OD615, 2 d; at 10 µM; stronger effect = higher value; strain carries analog-sensitive mutant Cbk1 kinase
# [7] = RAM signaling pathway blockade in yeast – S. cerevisiae, Pdr1DBD-CYC8 efflux-inhibited sensitized strain, primary screen (AID 1298;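 active means RAM network inhibition above 8.4% in each of two replicates, 3 SD over the compound average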;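 further: 0% = DMSO untreated cells without growth and 100% = 10 µM 1-NA-PP1 full growth; higher means more yeast growth rescued from 5-FOA killing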); conditions: S. cerevisiae cbk1-as DSE1-URA3 strain, 5-FOA growth OD615, 2 d; at 50 µM; stronger effect = higher value
Compound,growth inhibition [1],growth inhibition [2],viability increase [3],viability [4],viability [5],inhibition [6],RAM network inhibition [7]
Cc1ccccc1C(=O)Nc1ccccc1,-0.285%,-2.05%,-0.99%,96.1%,85.4%,0.28%,0.56%
O=C(CSc1ccc2nnc(-c3ccc(F)cc3)n2n1)N1CCOCC1,-5.25%,-2.17%,-2.97%,105%,96.6%,0.08%,0.47%
CCOc1ccc(NC(=O)CSc2nc3c(c(=O)n2C)SC(C)C3)cc1 (configuration not stated),-13.6%,-13.2%,-0.83%,93.5%,91.6%,4.75%,5.69%
O=C1CSC(=S)N1Cc1cccnc1,-15.3%,16.2%,-8.48%,8.06% (active),9.45% (active),0.82%,-0.15%
COc1ccc(OCC(=O)OCCN2C(=O)c3ccccc3C2=O)cc1,3.16%,-3.81%,-0.31%,101%,106%,0.97%,8.21%
O=C(CSc1nnc(-c2cccs2)o1)N1CCCCC1,-2.25%,11.9%,2.11%,104%,115%,1.31%,1.38%
O=C(CSc1nnc(Cc2cc(=O)[nH]c(=O)[nH]2)n1-c1ccccc1)N1CCCCC1,-4.77%,5.95%,-2.54%,99.7%,90.4%,1.02%,-2.08%
Cc1ccc(N(C(=O)c2cccs2)C2C=CS(=O)(=O)C2)cc1 (configuration not stated),-11.1%,-10.6%,-2.23%,98.3%,94%,1.96%,1.19%
COc1cccc(-c2cc(C(F)(F)F)nc(N3CCOCC3)n2)c1,-4.32%,-9.04%,0.16%,73.5%,77.8%,1.38%,6.83%
CCc1ccc(C2CC(c3ccccc3)Nc3nc(N)nn32)cc1 (configuration not stated),-5.9%,-6.06%,0.7%,97.3%,100%,-0.27%,5.98%
Cc1cc(Nc2ccc(Br)cc2F)n2ncnc2n1,-2.09%,11.9%,-3.52%,90.6%,87.2%,0.76%,-0.94%
Cc1c(N=c2c(=O)c3ccccc3c2=O)c(=O)n(-c2ccccc2)n1C,-15.7%,-8.74%,-4.43%,95.2%,95.3%,4.17%,3.66%
Oc1c(C(c2ccccc2)N2CCCCC2)sc2ncnn12 (configuration not stated),-0.17%,-3.96%,-0.8%,95.7%,91.8%,1.76%,0.66%
Clc1ccccc1N1CCN(c2ncnc3nc[nH]c23)CC1,7.42%,-4.18%,-1.4%,95%,95.7%,4.08%,5.77%
C=Cn1ccnc1P(=S)(c1ccc2c(c1)c1ccccc1n2CC)c1nccn1C=C,-10.3%,-21.9%,-6.67%,16.2% (active),13.8% (active),3.5%,6.54%
C=CCSc1nc2c(cnn2-c2ccc(C)c(C)c2)c(=O)[nH]1,-6.23%,-5.07%,-1.43%,93.3%,93.1%,4.19%,0.11%
COc1cccc(C2NC(=O)NC(C)=C2C(=O)Nc2cc(OC)ccc2OC)c1 (configuration not stated),-7.14%,0.605%,-0.51%,95.2%,94.9%,1.15%,5.92%
CN1C(=O)CS(=O)c2ccc(C(=O)NC3CC3)cc21 (configuration not stated),1.7%,-0.875%,-2.2%,99.4%,95.4%,2.25%,-1.59%

Compound,growth inhibition [1],growth inhibition [2],viability increase [3],viability [4],viability [5],inhibition [6],RAM network inhibition [7]
CCCNc1nc2c(c(=O)[nH]c(=O)n2C)n1Cc1ccc(F)cc1,-1.32%,-1.12%,-2%,104%,92.9%,0.945%,0.57%
CCC(=O)Nc1cccc(-c2nnc(SCC(=O)c3ccccc3)n2C)c1,0.325%,45.9% (active),-1.76%,91.7%,92.6%,0%,4.95%
Cc1ccccc1NC(=O)CCN1CCN(Cc2ccccc2)CC1,-9.43%,3.58%,-3.29%,94.8%,89.6%,1.85%,5.05%
Cc1ccc(C(=O)CC(C(=O)O)c2cn(CCC#N)c3ccccc23)cc1 (configuration not stated),-4%,3.92%,-1.96%,98.3%,104%,0.735%,3.81%
N#CCCN(CCC#N)C(=O)c1ccc(Cl)cc1,-2.15%,-11.1%,-1.59%,92.7%,93.2%,1.3%,3.78%
CCCCNC(=O)c1ccc(CS(=O)(=O)c2ccc(OC)cc2)o1,-14.2%,-23%,-0.64%,107%,97.8%,0.45%,2.18%
COc1ccc(C2C(C(=O)c3ccco3)=C(O)C(=O)N2Cc2cccnc2)cc1OC (configuration not stated),-4.18%,6.84%,-3.78%,102%,98.7%,0.875%,0.66%
c1ccc(C(Cc2nc(-c3cccnc3)no2)c2ccccc2)cc1,-8.42%,-4.57%,0.35%,90.8%,88.2%,1.46%,7.55%
Cc1cc(C)nc(SCSc2nc(C)cc(C)n2)n1,0.095%,5.64%,-2.17%,104%,103%,1.23%,5.29%
CCOC(=O)c1cc(-c2ccc(C)o2)nn1CCC#N,-6.98%,4.24%,0.21%,101%,102%,0.86%,3.69%
Cc1noc(NS(=O)(=O)c2ccc(NC(=O)COc3ccc(Cl)cc3Cl)cc2)c1C,-2.93%,10.8%,-0.49%,100%,98.6%,2.39%,7.51%
CC(=O)c1cccc(NC(=O)CN(c2ccc(F)cc2)S(C)(=O)=O)c1,-13%,-15.2%,-3.2%,98.2%,98.7%,0.845%,5.96%
Cc1cc(-c2ccco2)n(CC(=O)NCCCc2ccccc2)n1,-13.3%,-2.17%,-1.48%,100%,97%,0.905%,-0.37%
COC(=O)c1ccccc1NC(=O)Nc1nnc(N2CCCCC2C)s1 (configuration not stated),-8.82%,5.2%,-0.77%,64.3%,49.8%,0.815%,1.05%
COc1ccc(C(=O)c2cnc(C(C)C)n2C)cc1,-3.74%,-9.59%,2.12%,98.2%,90.2%,1.88%,4.97%
CCOC(=O)C1C(=O)CC(C)(O)C(C(=O)OCC)C1/C=C/c1ccccc1 (configuration not stated),-4.58%,2.66%,-3.71%,94.4%,83.1%,0.605%,7.42%
CCCOC(=O)c1ccc(OCC(O)CN2C(=O)NC(C)(C)C2=O)cc1 (configuration not stated),1.83%,1.78%,-0.77%,96.9%,97.2%,0.14%,0.77%
COCCn1c(CN(C)Cc2ccccc2)nc2c1c(=O)n(C)c(=O)n2C,-5.71%,8.7%,0.55%,87.8%,91.5%,3.04%,1.53%
